Test results reported in ChEMBL document CHEMBL4196091 (Eur J Med Chem, 2018).
Active and inactive are the calls of the source. The rule behind the calls is not given here.

Key:
[1] = tested on: HT-29; experiment: Antiproliferative activity against human HT-29 cells after 2 days by MTT assay; assay type: functional, cell-based; details: HT-29, 48 h
[2] = tested on: MCF7; experiment: Antiproliferative activity against human MCF7 cells after 2 days by MTT assay; assay type: functional, cell-based; details: MCF7, 48 h
[3] = tested on: A549; experiment: Antiproliferative activity against human A549 cells after 2 days by MTT assay; assay type: functional, cell-based; details: A549, 48 h
[4] = tested on: HEK293; experiment: Antiproliferative activity against HEK293 cells after 2 days by MTT assay; assay type: ADME, cell-based; details: Homo sapiens, HEK293, 48 h
[5] = tested on: A549; experiment: Cell cycle arrest in human A549 cells assessed as accumulation at sub-G0 phase at 20 nM after 24 hrs by propidium iodide staining based flow cytometry (reference value: 2 +/- 1%); assay type: functional
In short: (§1)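 A549 cells maintained in DMEM (1 g/L glucose, 2 mM glutamine, penicillin/streptomycin/amphotericin B, 10% FBS) and treated for 24 h. Cells were then fixed, RNase-treated and stained with propidium iodide. DNA content was measured by flow cytometry to give cell-cycle phase distribution, including a sub-G1 peak. Data are means (±SD) of two experiments.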

[6] = tested on: A549; experiment: Cell cycle arrest in human A549 cells assessed as accumulation at G0/G1 phase at 20 nM after 24 hrs by propidium iodide staining based flow cytometry (reference value: 73 +/- 3%); assay type: functional; in short: as §1
[7] = tested on: A549; experiment: Cell cycle arrest in human A549 cells assessed as accumulation at S phase at 20 nM after 24 hrs by propidium iodide staining based flow cytometry (reference value: 15 +/- 6%); assay type: functional; in short: as §1
[8] = tested on: A549; experiment: Cell cycle arrest in human A549 cells assessed as accumulation at G2/M phase at 20 nM after 24 hrs by propidium iodide staining based flow cytometry (reference value: 11 +/- 4%); assay type: functional; in short: as §1
[9] = tested on: A549; experiment: Cell cycle arrest in human A549 cells assessed as accumulation at sub-G0 phase at 15 nM after 24 hrs by propidium iodide staining based flow cytometry (reference value: 2 +/- 1%); assay type: functional; in short: as §1
[10] = tested on: A549; experiment: Cell cycle arrest in human A549 cells assessed as accumulation at G0/G1 phase at 15 nM after 24 hrs by propidium iodide staining based flow cytometry (reference value: 73 +/- 3%); assay type: functional; in short: as §1
[11] = tested on: A549; experiment: Cell cycle arrest in human A549 cells assessed as accumulation at S phase at 15 nM after 24 hrs by propidium iodide staining based flow cytometry (reference value: 15 +/- 6%); assay type: functional; in short: as §1
[12] = tested on: A549; experiment: Cell cycle arrest in human A549 cells assessed as accumulation at G2/M phase at 15 nM after 24 hrs by propidium iodide staining based flow cytometry (reference value: 11 +/- 4%); assay type: functional; in short: as §1
[13] = tested on: A549; experiment: Cell cycle arrest in human A549 cells assessed as accumulation at G2/M phase at antiproliferative IC50 after 24 hrs by propidium iodide staining based flow cytometry; assay type: functional
In short: (§2)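 A549 cells kept in DMEM (1 g/L glucose, 2 mM glutamine, antibiotics, amphotericin B, 10% FBS), treated 24 h with compound from 10 mM DMSO stock; fixed, RNase-treated, stained with propidium iodide, DNA content read by flow cytometry for phase distribution. Average (±SD) of two experiments.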

[14] = tested on: HT-29; experiment: Downregulation of c-Myc gene expression in human HT-29 cells assessed as c-Myc mRNA level at 3 nM after 48 hrs by RT-PCR method (reference value: 100%); assay type: functional
In short: (§3)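 HT-29 cells (1.5 x 10^5 per well, six-well plate) seeded 24 h, then exposed 48 h with DMSO control; total RNA extracted, target mRNA quantified by TaqMan RT-qPCR, normalized to β-actin, expressed as percentage of control. At least three measurements; one-sample t-tests.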

[15] = tested on: HT-29; experiment: Downregulation of hTERT gene expression in human HT-29 cells assessed as hTERT mRNA level at 3 nM after 48 hrs by RT-PCR method (reference value: 100%); assay type: functional; in short: as §3
[16] = tested on: HT-29; experiment: Downregulation of VEGF gene expression in human HT-29 cells assessed as VEGF mRNA level at 3 nM after 48 hrs by RT-PCR method (reference value: 100%); assay type: functional; in short: as §3
[17] = tested on: HT-29; experiment: Inhibition of VEGF protein secretion in human HT-29 cells assessed as VEGF protein level at 3 nM after 48 hrs by ELISA (reference value: 100%); assay type: functional; design: scale not given: the % may be the effect or the level left
In short: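 HT-29 cells (1.5 x 10^5 per well, six-well plate) seeded 24 h, then treated 48 h with DMSO control; secreted VEGF in culture supernatant measured by human VEGF ELISA kit, expressed as percentage of control. At least three measurements.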

[18] = Selectivity index, ratio of IC50 for HEK293 cells to IC50 for human HT-29 cells; details: HEK293 cells versus HT-29 cells
[19] = Selectivity index, ratio of IC50 for HEK293 cells to IC50 for human MCF7 cells; details: HEK293 cells versus MCF7 cells
[20] = Selectivity index, ratio of IC50 for HEK293 cells to IC50 for human A549 cells; details: HEK293 cells versus A549 cells
[21] = tested on: A549; experiment: Cell cycle arrest in human A549 cells assessed as accumulation at sub-G0 phase at 7.5 nM after 24 hrs by propidium iodide staining based flow cytometry (reference value: 2 +/- 1%); assay type: functional; in short: as §2
[22] = tested on: A549; experiment: Cell cycle arrest in human A549 cells assessed as accumulation at G0/G1 phase at 7.5 nM after 24 hrs by propidium iodide staining based flow cytometry (reference value: 73 +/- 3%); assay type: functional; in short: as §2
[23] = tested on: A549; experiment: Cell cycle arrest in human A549 cells assessed as accumulation at S phase at 7.5 nM after 24 hrs by propidium iodide staining based flow cytometry (reference value: 15 +/- 6%); assay type: functional; in short: as §2
[24] = tested on: A549; experiment: Cell cycle arrest in human A549 cells assessed as accumulation at G2/M phase at 7.5 nM after 24 hrs by propidium iodide staining based flow cytometry (reference value: 11 +/- 4%); assay type: functional; in short: as §2
[25] = tested on: A549; experiment: Cell cycle arrest in human A549 cells assessed as accumulation at G2/M phase at 0.5 times antiproliferative IC50 after 24 hrs by propidium iodide staining based flow cytometry; assay type: functional; in short: as §1
[26] = tested on: HT-29; experiment: Downregulation of c-Myc gene expression in human HT-29 cells assessed as c-Myc mRNA level at 10 nM after 48 hrs by RT-PCR method (reference value: 100%); assay type: functional
In short: (§4)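 HT-29 cells were taken at 70–80% confluence and seeded at 1.5 x 10^5 per well. After 24 h they were exposed to compound for 48 h. Total RNA was isolated and TaqMan RT-qPCR run for VEGF-A, c-MYC and hTERT, normalized to β-actin. Expression is given as percent of DMSO control, with at least three measurements and one-sample t-tests.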

[27] = tested on: HT-29; experiment: Downregulation of hTERT gene expression in human HT-29 cells assessed as hTERT mRNA level at 10 nM after 48 hrs by RT-PCR method (reference value: 100%); assay type: functional; in short: as §4
[28] = tested on: HT-29; experiment: Downregulation of VEGF gene expression in human HT-29 cells assessed as VEGF mRNA level at 10 nM after 48 hrs by RT-PCR method (reference value: 100%); assay type: functional; in short: as §4
[29] = tested on: HT-29; experiment: Inhibition of VEGF protein secretion in human HT-29 cells assessed as VEGF protein level at 10 nM after 48 hrs by ELISA (reference value: 100%); assay type: functional; design: scale not given: the % may be the effect or the level left
[30] = tested on: A549; experiment: Cell cycle arrest in human A549 cells assessed as accumulation at sub-G0 phase at 50 nM after 24 hrs by propidium iodide staining based flow cytometry (reference value: 2 +/- 1%); assay type: functional; in short: as §1
[31] = tested on: A549; experiment: Cell cycle arrest in human A549 cells assessed as accumulation at G0/G1 phase at 50 nM after 24 hrs by propidium iodide staining based flow cytometry (reference value: 73 +/- 3%); assay type: functional; in short: as §1
[32] = tested on: A549; experiment: Cell cycle arrest in human A549 cells assessed as accumulation at S phase at 50 nM after 24 hrs by propidium iodide staining based flow cytometry (reference value: 15 +/- 6%); assay type: functional; in short: as §1
[33] = tested on: A549; experiment: Cell cycle arrest in human A549 cells assessed as accumulation at G2/M phase at 50 nM after 24 hrs by propidium iodide staining based flow cytometry (reference value: 11 +/- 4%); assay type: functional; in short: as §1

With COc1cc2c(c(OC)c1OC)-c1ccc(OC)c(=O)cc1[C@@H](NC(=O)Cc1ccccc1)CC2 as the compound, how does the IC50 [1] read?
Its IC50 is 2.84 nM.

What about the IC50 [2] of the same compound?
Its IC50 is 2.6 nM.

And the IC50 [3]?
Its IC50 is 2.8 nM.

What about the IC50 [4] of the same compound?
The IC50 was 3.9 nM.

What about the Activity [5] of the same compound?
Its Activity is 5%.

What about the Activity [6] of the same compound?
Its Activity is 19%.

What about the Activity [7] of the same compound?
Its Activity is 16%.

What about the Activity [8] of the same compound?
The Activity was 60%.

For COc1cc2c(c(OC)c1OC)-c1ccc(OC)c(=O)cc1[C@@H](NC(=O)CCl)CC2, which IC50 [1] is on record?
Its IC50 is 4.6 nM.

And the IC50 [2]?
Its IC50 is 29 nM.

And the IC50 [3]?
Its IC50 is 12.3 nM.

What about the IC50 [4] of the same compound?
The IC50 was 4.56 nM.

And the Activity [9]?
The Activity was 2%.

What about the Activity [10] of the same compound?
Its Activity is 22%.

What about the Activity [11] of the same compound?
The Activity was 20%.

And the Activity [12]?
The Activity was 55%.

What about the Activity [13] of the same compound?
The Activity was “Active”.

And the Activity [14]?
The Activity was 74%.

And the Activity [15]?
The Activity was 66%.

And the Activity [16]?
The Activity was 76%.

What about the Activity [17] of the same compound?
The Activity was 100%.

Which IC50 [1] does the source give for CCCCCc1ccc(C(=O)N[C@H]2CCc3cc(OC)c(OC)c(OC)c3-c3ccc(OC)c(=O)cc32)cc1 here?
The IC50 was 4.2 nM.

And the IC50 [2]?
Its IC50 is 5.8 nM.

And the IC50 [3]?
Its IC50 is 1.27 nM.

And the IC50 [4]?
Its IC50 is 1.6 nM.

And the selectivity ratio [18]?
The selectivity ratio was 0.4.

And the selectivity ratio [19]?
The selectivity ratio was 0.3.

What about the selectivity ratio [20] of the same compound?
The selectivity ratio was 1.3.

Which results are given for COc1cc2c(c(OC)c1OC)-c1ccc(OC)c(=O)cc1[C@@H](NC(=O)CF)CC2?
IC50 [1]: 4.7 nM; IC50 [2]: 7.3 nM; IC50 [3]: 7.83 nM; IC50 [4]: 7.1 nM; Activity [21]: 2%; Activity [22]: 25%; Activity [23]: 15%; Activity [24]: 60%; Activity [13]: Active; Activity [14]: >100%; Activity [15]: >100%; Activity [16]: >100%; Activity [17]: 88%

Which IC50 [1] does the source give for COc1cc2c(c(OC)c1OC)-c1ccc(OC)c(=O)cc1[C@@H](NC(=O)CBr)CC2 here?
The IC50 was 13.7 nM.

And the IC50 [2]?
Its IC50 is 16.4 nM.

And the IC50 [3]?
The IC50 was 26 nM.

And the IC50 [4]?
Its IC50 is 14.4 nM.

What about the Activity [9] of the same compound?
Its Activity is 3%.

And the Activity [10]?
The Activity was 25%.

And the Activity [11]?
Its Activity is 19%.

And the Activity [12]?
The Activity was 53%.

And the Activity [25]?
The Activity was “Active”.

What about the Activity [26] of the same compound?
The Activity was 35%.

And the Activity [27]?
The Activity was 79%.

And the Activity [28]?
The Activity was 44%.

And the Activity [29]?
Its Activity is 100%.

What does the source list for COc1cc2c(c(OC)c1OC)-c1ccc(OC)c(=O)cc1[C@@H](NC(=O)c1ccc(C)cc1)CC2?
IC50 [1]: 9 nM; IC50 [2]: 31 nM; IC50 [3]: 8.8 nM; IC50 [4]: 16.1 nM; Activity [30]: 13%; Activity [31]: 44%; Activity [32]: 26%; Activity [33]: 16%

What does the source list for COc1cc2c(c(OC)c1OC)-c1ccc(OC)c(=O)cc1[C@@H](NC(=O)CC1CCCCC1)CC2?
IC50 [1]: 8.7 nM; IC50 [2]: 9 nM; IC50 [3]: 19.4 nM; IC50 [4]: 10.5 nM
